An excerpt weighted towards active compounds, which were near 1.3% of everything screened.
FN deposit inh: inhibitors of fibronectin matrix deposition, primary screen, AH1F cells, Alexa488-fibronectin fluorescence, plate reader | AH1F fibroblasts, overnight | inhibition, % at 12.6 µM | 0.086% of 350,000 active | AID 743247, 2014;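 active = mean inhibition across replicates of 30% or more, regardless of how many single replicates reach that level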;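 also: positive control wells lacked labelled fibronectin entirely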
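Material: AH1F fibroblast monolayer depositing Alexa488-labelled fibronectin into matrix | Input: 10000 AH1F cells/well | Medium: DMEM plus 2% serum, read in PBS | Reagent: Alexa488-fibronectin, 24 nM final in well | Compound dosing: One dose per compound, pinned | Schedule: 1 h adhesion, overnight exposure | Measured by: Fluorescence at 485 nm excitation, 525 nm emission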
ERp5 inh: inhibitors of ERp5-driven insulin aggregation, primary screen, biochemical, turbidity, absorbance 650 nm, single point; 0.05% of 350,000 active; AID 651711, 2012; inhibition, % at 9.99 µM; Protein disulfide-isomerase A6 (Homo sapiens), Q15084; 90 min;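 active = mean replicate inhibition above about 25%, with every replicate also reaching it, limit read from the data, passing the limit was not always enough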
PDI inh: inhibitors of human PDI, primary screen, biochemical, turbidity, single point, plate reader. AID 588391, 2011. 0.052% of 350,000 active. PDI insulin aggregation turbidity, A650, 90 min. inhibition, % at 10 µM. Protein disulfide-isomerase (Homo sapiens), P07237;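 active = mean inhibition across replicates of 30% or more, whatever share of single replicates reach that level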
SIRT5 inh: SIRT5 desuccinylase inhibitors, primary screen, biochemical, fluorescence imaging, single point, set 5; NAD-dependent protein deacylase sirtuin-5, mitochondrial (Homo sapiens), Q9NXA8; Purified SirT5, succinyl-peptide AMC, trypsin-coupled fluorescence; inhibition, % at 15 µM; 1.1% of 330,000 active; in the data active = inhibition above about 15%
MLL AF4-AF9 inh: inhibitors of AF4 peptide binding to AF9, primary screen, biochemical, AlphaScreen, biotin-AF4 peptide, FLAG-AF9, single point; Protein AF-9 (Homo sapiens), P42568; inhibition, % at 10 µM; 0.47% of 350,000 active;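 active = every replicate reaching a set inhibition limit, whatever the replicate mean, cut at about 25% in these data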;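 also: 0% = plate neutral control median and 100% = total signal loss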
Target sequence (P42568 whole entry, looked up): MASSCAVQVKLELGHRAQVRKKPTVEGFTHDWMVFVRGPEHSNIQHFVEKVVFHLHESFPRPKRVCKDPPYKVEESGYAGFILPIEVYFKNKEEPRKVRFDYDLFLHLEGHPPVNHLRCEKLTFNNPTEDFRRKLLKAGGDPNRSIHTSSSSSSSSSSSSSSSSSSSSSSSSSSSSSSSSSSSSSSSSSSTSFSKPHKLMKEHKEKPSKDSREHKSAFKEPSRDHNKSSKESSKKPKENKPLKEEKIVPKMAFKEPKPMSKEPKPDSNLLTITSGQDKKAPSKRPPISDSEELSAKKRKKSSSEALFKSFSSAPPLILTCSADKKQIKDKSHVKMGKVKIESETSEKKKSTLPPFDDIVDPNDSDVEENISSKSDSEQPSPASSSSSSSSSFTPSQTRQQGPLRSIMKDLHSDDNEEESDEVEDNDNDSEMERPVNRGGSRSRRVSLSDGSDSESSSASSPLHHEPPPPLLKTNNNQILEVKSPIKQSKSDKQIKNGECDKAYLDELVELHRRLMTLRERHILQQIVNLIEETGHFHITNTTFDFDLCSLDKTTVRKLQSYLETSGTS
* marks the source's active call; other numbers are inactive results; nt = not tested or not shown.

SMILES | FN deposit inh | ERp5 inh | PDI inh | SIRT5 inh | MLL AF4-AF9 inh
Cc1n[nH]c(=O)c2c(NC(=O)CSc3nnnn3-c3ccc(O)cc3)oc(C)c12 | -9 | -10 | 43* | 4 | 0
Cc1sc(NC(=O)c2ccccc2)c(C(=O)c2ccccc2)c1C | 4 | 1 | 8 | -4 | 10
O=C(NC1CCCC1)[C@H]1[C@H](CO)[C@H]2Cn3c(cccc3=O)[C@H]2N1CCc1ccccc1 | 9 | -3 | nt | -1 | -3
CCNC(=O)C1CCCN(C(=O)c2ccc(OC)c(OC)c2)CC1 (stereo unspecified) | 2 | 2 | -4 | 17* | -2
COc1ccccc1C1CC(=O)Oc2cc(C)c(Cl)c(C)c21 (stereo unspecified) | -5 | -2 | -15 | 0 | -2
O=C(O)c1ccc(NS(=O)(=O)c2ccc(Cl)c(C(=O)Nc3ccccc3)c2)cc1 | 1 | -5 | 14 | 0 | -2
CN(C)S(=O)(=O)c1ccc(Cl)c(C(=O)NNC(=O)Cc2nc3ccccc3n2C)c1 | 10 | -18 | 1 | 0 | -1
CCOc1ccccc1NC(=O)CSc1nnc(-c2cnccn2)n1CC | 7 | nt | 17 | nt | nt
COc1cc2nc(CN3CCN(S(=O)(=O)c4ccc(C)c(C)c4)CC3)[nH]c(=O)c2cc1OC | -3 | 0 | 4 | nt | -3
O=C(CCN1C(=O)/C(=C/c2ccc3c(c2)OCO3)SC1=S)Nc1cccc(C(=O)O)c1 | 1 | 2 | -7 | 17* | -2
Cc1ccc(COC(=O)CCc2nc3ccccc3c(=O)[nH]2)cc1 | 0 | nt | -3 | nt | nt
Cc1ccc(NC(=O)NC2(C(=O)NCc3ccccc3)CCCCC2)cc1 | nt | nt | 2 | nt | nt
COc1cc(OC)c(-c2c3cc(O)c(=O)cc-3oc3cc(O)c(O)cc23)cc1OC | -4 | 3 | 0 | 7 | 13
C[C@@H]1CN([C@@H](C)CO)C(=O)Cc2cc(NC(=O)CCC(F)(F)F)ccc2O[C@@H]1CN(C)S(=O)(=O)c1cccs1 | nt | 0 | nt | -9 | -2
COC(CNC(=O)c1ccc2c(=O)n(Cc3ccc4c(c3)OCO4)c(=S)[nH]c2c1)OC | 3 | 5 | -3 | 16* | -2
Cc1ccc(NC(=O)C2CCCN(S(=O)(=O)c3cccnc3)C2)cc1C (stereo unspecified) | 6 | -1 | -3 | 18* | 0
COc1cc2[nH]c(=O)n(CCCCCC(=O)N3CCN(c4ccccn4)CC3)c(=O)c2cc1OC | -1 | 1 | 11 | 24* | nt
C[C@@H]1CN([C@@H](C)CO)C(=O)c2cccc(NC(=O)C3CCCCC3)c2O[C@H]1CN(C)C(=O)Nc1ccc2c(c1)OCO2 | nt | 1 | nt | -1 | 2
CCOC(=O)/C(C#N)=C/c1cc2ccccc2nc1N1CCCCC1 | -1 | 3 | -3 | 112* | 12
O=C(c1ccncc1)N1C[C@@H]2[C@H](c3ccccc31)[C@@H](CO)N2C(=O)CN1CCOCC1 | 5 | -1 | nt | 7 | 3
CCOP(=O)(OCC)C1NC(=O)N(c2ccccc2)C1=O (stereo unspecified) | 0 | 1 | -5 | 30* | -10
Cc1ccn2c(Nc3ccccc3C)c(-c3ccccn3)nc2c1 | 0 | 2 | 4 | -2 | nt
Cn1cnc(S(=O)(=O)N[C@H]2CC[C@@H](CC(=O)Nc3ccccc3)O[C@@H]2CO)c1 | -7 | 1 | nt | 34* | -3
C[C@H](CO)N1C[C@H](C)[C@H](CN(C)Cc2ccc(Oc3ccccc3)cc2)Oc2ccc(N(C)C)cc2CC1=O | nt | 0 | nt | 5 | 27*
O=C(CCN1C(=O)/C(=C/c2cccs2)SC1=S)Nc1ccc(C(=O)O)c(O)c1 | -1 | -8 | -2 | 16* | 6
SMILES | FN deposit inh | ERp5 inh | PDI inh | SIRT5 inh | MLL AF4-AF9 inh
COc1ccccc1/C=C\C=N\n1c(-c2ccc(Cl)cc2Cl)n[nH]c1=S | -6 | nt | 2 | nt | nt
COc1ccc(NC(=O)c2cccnc2N2CCCC2)cc1 | nt | 7 | -5 | 19* | 1
CO[C@@H]1CN(C)C(=O)c2ccc(NC(C)=O)cc2OC[C@H](C)N(C(=O)Cc2ccccn2)C[C@H]1C | 0 | 9 | nt | 16* | 1
COc1cccc(CN2CC(C(=O)N(C)CC3CCOCC3)CCC2=O)c1 (stereo unspecified) | -5 | -11 | -4 | 19* | -2
COC(CNC(=O)[C@H](Cc1ccccc1)N1Cc2ccccc2C1=O)OC | -1 | 3 | 4 | -3 | -3
CCC(=O)Nc1cccc(-c2cc3ccccc3oc2=O)c1 | -9 | -1 | 2 | 28* | -1
Cn1cc([N+](=O)[O-])c(C(=O)Nc2ccn(C34CC5CC(CC(C5)C3)C4)n2)n1 | 2 | 5 | 5 | -2 | -30
C[C@H]1CN([C@@H](C)CO)C(=O)c2cccc(NC(=O)Nc3ccc(C(F)(F)F)cc3)c2O[C@@H]1CN(C)S(=O)(=O)c1cn(C)cn1 | 6 | -6 | nt | -5 | -2
COc1ccc(S(=O)(=O)Nc2ccc3c(c2)C(=O)N([C@@H](C)CO)C[C@@H](C)[C@@H](CN(C)Cc2ccc(C(F)(F)F)cc2)OCCCC[C@@H](C)O3)cc1 | 6 | 1 | nt | 22* | 5
Cc1ccc(S(=O)(=O)N2CCCCC2)cc1NC(=O)Cn1cnnn1 | -5 | -1 | 1 | 0 | -39
CC1=C/C(=C(/c2ccc(O)c(C)c2)c2ccccc2S(=O)(=O)O)C=CC1=O | -12 | 7 | 10 | 6 | 1
OC[C@H]1Nc2ccc(-c3ccccc3)cc2[C@@H]2[C@H]1CCN2Cc1ccccc1F | -19 | 4 | nt | -5 | 2
Cc1ccc(S(=O)(=O)N(C)CCCC(=O)NC(C)(C)C)cc1 | 5 | 1 | -6 | 6 | -1
O=C(NC1CCCCCCC1O)c1ccccc1 (stereo unspecified) | -2 | 1 | 3 | 16* | -4
Cc1ccc(S(=O)(=O)N2CCOC2CNC(=O)C(=O)NCc2ccncc2)cc1 (stereo unspecified) | -2 | -3 | 1 | 4 | 7
CCOc1ccccc1NC(=O)C1CCN(S(=O)(=O)c2ccc(OC)c(OC)c2)CC1 | nt | 0 | -2 | 1 | 3
C[C@@H]1CN([C@@H](C)CO)C(=O)c2cccc(NS(=O)(=O)c3cn(C)cn3)c2O[C@H]1CN(C)Cc1ccc(C(F)(F)F)cc1 | nt | 1 | nt | 21* | -2
CCN(Cc1ccncc1)C(=O)Cc1cccs1 | 3 | -1 | 12 | 6 | 0
Cc1cc(C(=O)Nc2cccc3c2O[C@H](CN(C)Cc2ccc(Oc4ccccc4)cc2)[C@@H](C)CN([C@H](C)CO)C3=O)n(C)n1 | nt | 4 | nt | 17* | 7

Screening data from PubChem BioAssay.
